A short description of test [1]: Her2 expression decrease, cell viability multiplex – SKBR3 breast tumor cells, AlphaScreen, ATP viability, primary screen (AID 461;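 active = Her2 level under about 52% in both replicate screens, with viability over 70% of control, limit read from the data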;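 for Her2 level: lower value means less Her2 protein in the cells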;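 for viability: percent of carrier control wells set as 100% viability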). Conditions: SKBR3 Her2 protein level, 18-24 h, measured here: SKBR3 viability, ATP luminescence, at 10 µM.
Test [2] deals with Receptor tyrosine-protein kinase erbB-2 (Homo sapiens) (UniProt P04626). The description is as above. Conditions: 18-24 h, at 10 µM, stronger effect = lower value.
Chain of Receptor tyrosine-protein kinase erbB-2 (Homo sapiens) (P04626 whole entry, looked up): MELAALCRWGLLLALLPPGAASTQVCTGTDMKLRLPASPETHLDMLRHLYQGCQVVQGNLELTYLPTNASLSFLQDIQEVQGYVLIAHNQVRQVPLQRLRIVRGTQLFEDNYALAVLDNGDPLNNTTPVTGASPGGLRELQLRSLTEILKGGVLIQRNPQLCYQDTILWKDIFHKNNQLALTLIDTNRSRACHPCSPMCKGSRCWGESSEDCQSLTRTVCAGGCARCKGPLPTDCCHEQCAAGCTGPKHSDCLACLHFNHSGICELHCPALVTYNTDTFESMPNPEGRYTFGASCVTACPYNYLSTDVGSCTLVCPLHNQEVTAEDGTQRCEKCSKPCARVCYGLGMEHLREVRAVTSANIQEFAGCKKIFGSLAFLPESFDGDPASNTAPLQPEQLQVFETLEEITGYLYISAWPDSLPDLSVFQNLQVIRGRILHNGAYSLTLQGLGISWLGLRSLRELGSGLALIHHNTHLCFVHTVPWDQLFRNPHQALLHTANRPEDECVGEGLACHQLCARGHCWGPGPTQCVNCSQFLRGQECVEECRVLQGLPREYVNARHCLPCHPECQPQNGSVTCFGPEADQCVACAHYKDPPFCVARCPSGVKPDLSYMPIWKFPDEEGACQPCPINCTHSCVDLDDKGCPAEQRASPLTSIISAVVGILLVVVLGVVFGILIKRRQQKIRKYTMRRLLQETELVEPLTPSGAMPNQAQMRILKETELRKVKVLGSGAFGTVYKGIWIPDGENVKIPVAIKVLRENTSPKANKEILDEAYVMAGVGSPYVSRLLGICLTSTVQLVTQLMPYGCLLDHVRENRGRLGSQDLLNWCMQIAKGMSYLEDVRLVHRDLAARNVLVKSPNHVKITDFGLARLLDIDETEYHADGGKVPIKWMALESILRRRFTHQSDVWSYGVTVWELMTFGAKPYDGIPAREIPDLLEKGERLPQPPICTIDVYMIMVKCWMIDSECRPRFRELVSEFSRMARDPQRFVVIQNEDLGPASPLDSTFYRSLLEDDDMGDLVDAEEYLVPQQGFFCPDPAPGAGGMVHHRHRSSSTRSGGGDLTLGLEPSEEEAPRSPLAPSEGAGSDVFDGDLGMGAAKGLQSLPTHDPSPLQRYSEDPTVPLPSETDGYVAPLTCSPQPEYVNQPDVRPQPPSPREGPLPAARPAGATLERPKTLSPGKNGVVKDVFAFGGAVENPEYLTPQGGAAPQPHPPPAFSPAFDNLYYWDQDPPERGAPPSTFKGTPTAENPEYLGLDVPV
Test [3] in a line: reduced viability of SK-BR-3 breast cancer cells – cell-based, 24 h, human, pilot screen (AID 572).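 Note: compound exposure lasted between 18 and 24 h rather than exactly 24 h; 100% = carrier-treated control wells.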 The settings on record: SK-BR-3 viability, CellTiter-Glo luminescence, at 10 µM, stronger effect = lower value.
Test [4] is described as follows: HUVEC growth inhibition – cell-based, human, primary screen (AID 575;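 active = viability at or below 30% in both replicate assays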;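 note: 100% = median of untreated cell wells with 0.1% DMSO on each plate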). The settings on record: HUVEC proliferation, CellTiter-Glo luminescence, 72 h; at 10 µM; stronger effect = lower value. Put shortly: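 Timing: 72 h treatment at 37 °C; material: HUVEC primary cells; technique: CellTiter-Glo luminescence measuring cellular ATP; controls: vehicle and MePR control wells; measure: percent of median DMSO-control luminescence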

Test [5] can be described thus: H69AR cell proliferation blockers – human, duplicate replicates, primary screen (AID 580;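 active = viability at or under a set limit in both replicates, limit being median viability minus 3 SD, cut at about 48% in these data, passing the limit was not always enough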;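 note: 100% = mean luminescence of untreated wells and 0% = no signal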). Conditions: H69AR lung tumor cells viability, ATP luminescence, 72 h; at 10 µM; stronger effect = lower value.
Test [6] in a line: MRP1 drug-resistance reversers in H69AR cells – cell-based, doxorubicin co-treatment, pilot screen (AID 601;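 active = viability loss from added drug above about 55%, and viability with drug at most 40%, in both replicates, limit read from the data, passing the limit was not always enough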). Conditions: CellTiter-Glo, 72 h, at 10 µM; for differential viability (reversal): stronger effect = higher value.
Test [7] in a line: yeast transport mutant growth inhibition pilot in 384-well plates, post-Golgi transport modulator project (AID 636; in the data active = inhibition above about 31%). The settings on record: absorbance 615 nm, about 18 h, stronger effect = higher value.
Test [8] can be described thus: growth suppression of yeast trafficking mutant, preliminary HTS, modulators of trafficking downstream of Golgi apparatus project, 1536-format plate, OD 615 nm (AID 637; in the data active = inhibition above about 30%). Conditions: yeast transport mutant growth, absorbance 615 nm, 18 h; stronger effect = higher value.
[9] abbreviates: H69AR cells + 2 uM doxorubicin, measured here: viability with 2 uM doxorubicin, stronger effect = lower value.
Where [10] appears, read: H69AR cells, compound alone cytotoxicity.

Calls of active or inactive are those of the source.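 Rule for the calls, unless noted: active = viability at or below 10% of carrier control in both of two separate runs; inconclusive = viability at or below 10% in only one of the two runs; inactive = the rest.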

These results are taken from PubChem BioAssay.

Turning to `CCn1c(SCC(=O)c2ccc3c(c2)OCCO3)nnc1-c1ccco1`, the viability is 102% in test [1]; 102% (inactive) in test [3]; 111% (inactive) in test [4]; 98.6% (inactive) in test [5]; 97.9% in test [6] (setting [9]); 98.6% in test [6] (setting [10]). The Her2 level in test [2] is 95% (inactive). In test [6] (H69AR cells + 2 uM doxorubicin), the differential viability (reversal) is 0.66% (inactive). For the same compound, the inhibition was -4% (inactive) in test [7] and -0.65% (inactive) in test [8].

`Cn1c(=O)c2c(nc(SCC(=O)NCc3ccco3)n2C)n(C)c1=O`: the viability in test [1] was 116%; in test [3], 116% (inactive); in test [4] it was 87.1% (inactive); in test [5], 93.5% (inactive); in test [6] (setting [9]), 93.6%; in test [6] (setting [10]), 93.5%. Further, the Her2 level in test [2] was 98.5% (inactive). The differential viability (reversal) in test [6] (H69AR cells + 2 uM doxorubicin) is -0.15% (inactive). The inhibition in test [7] was -0.78% (inactive); in test [8], -4.76% (inactive).

For the compound `Cc1cc(C)c(NC(=O)C2CCCN2CCO)c(C)c1` (stereo not given), the viability in test [1] was 83%; in test [3] it was 83% (inactive); in test [4] it was 108% (inactive); in test [5] it was 86.5% (inactive); in test [6] (setting [9]), 90.3%; in test [6] (setting [10]), 86.5%. In addition, the Her2 level in test [2] was 135% (inactive). Besides, the differential viability (reversal) in test [6] (H69AR cells + 2 uM doxorubicin) was -3.78% (inactive). Besides, the inhibition in test [7] is 0.79% (inactive); in test [8], -8.69% (inactive).

As to `Cn1cc(CN2CCc3ccccc3C2)c2ccccc21`, the viability is 80.5% in test [1]; 80.5% (inactive) in test [3]; 90.4% (inactive) in test [4]; 75.6% (inactive) in test [5]; 84.1% in test [6] (setting [9]); 75.6% in test [6] (setting [10]). The Her2 level in test [2] is 82% (inactive). In test [6] (H69AR cells + 2 uM doxorubicin), the differential viability (reversal) was -8.43% (inactive). For the same compound, the inhibition was -5.58% (inactive) in test [7] and 3.93% (inactive) in test [8].

`COC(=O)c1cc(NC(=O)C2CC=CCC2C(=O)O)cc(C(=O)OC)c1` (stereo not given): the viability in test [1] was 97.5%; in test [3], 97.5% (inactive); in test [4], 104% (inactive); in test [5], 109% (inactive); in test [6] (setting [9]) it was 92.7%; in test [6] (setting [10]) it was 109%. In test [2], the Her2 level was 86.5% (inactive). In addition, the differential viability (reversal) in test [6] (H69AR cells + 2 uM doxorubicin) is 15.8% (inactive). Also, the inhibition in test [7] is -4.8% (inactive); in test [8] it was -1.94% (inactive).

For `COCc1ccccc1Cn1cnc2c1c(=O)n(C)c(=O)n2C`, the viability in test [1] was 99%; in test [3], 99% (inactive); in test [4], 85.8% (inactive); in test [5], 101% (inactive); in test [6] (setting [9]) it was 92.7%; in test [6] (setting [10]) it was 101%. Moreover, in test [2], the Her2 level was 77.5% (inactive). Also, the differential viability (reversal) in test [6] (H69AR cells + 2 uM doxorubicin) is 8.8% (inactive). Also, the inhibition in test [7] is -5% (inactive); in test [8], 0.49% (inactive).

On to `CN(c1ccccc1)S(=O)(=O)c1ccc(C(=O)OCC(=O)NCc2ccco2)cc1`, for which the viability in test [1] is 95.5%; in test [3] it was 95.5% (inactive); in test [4], 88.5% (inactive); in test [5] it was 74.4% (inactive); in test [6] (setting [9]), 84.8%; in test [6] (setting [10]), 74.4%. In addition, the Her2 level in test [2] was 112% (inactive). In addition, in test [6] (H69AR cells + 2 uM doxorubicin), the differential viability (reversal) is -10.4% (inactive). In addition, the inhibition in test [7] is 2.03% (inactive); in test [8], 16.4% (inactive).

Turning to `CN(C)c1ccc2c(c1)OC(N)=C(C#N)C2c1cccc(F)c1` (stereo not given), the viability was 92% in test [1]; 92% (inactive) in test [3]; 17.2% (active) in test [4]; 34.7% (active) in test [5]; 75.7% in test [6] (setting [9]); 34.7% in test [6] (setting [10]). Besides, in test [2], the Her2 level was 90.5% (inactive). In test [6] (H69AR cells + 2 uM doxorubicin), the differential viability (reversal) is -41% (inactive). Besides, the inhibition is -3.24% (inactive) in test [7] and 4.75% (inactive) in test [8].

For `COC(=O)Cc1c(C)nc2nc(-c3ccco3)[nH]n2c1=O`, the viability in test [1] was 110%; in test [3], 110% (inactive); in test [4], 93.6% (inactive); in test [5], 98.7% (inactive); in test [6] (setting [9]), 90.6%; in test [6] (setting [10]), 98.7%. Also, the Her2 level in test [2] is 93% (inactive). In addition, the differential viability (reversal) in test [6] (H69AR cells + 2 uM doxorubicin) is 8.05% (inactive). Moreover, the inhibition in test [7] is -2.76% (inactive); in test [8] it was -3.65% (inactive).

Take `Cc1nnc(SCCn2c(N3CC(C)CC(C)C3)nc3c2c(=O)n(C)c(=O)n3C)s1` (stereo not given): the viability in test [1] was 106%; in test [3], 106% (inactive); in test [4], 93.8% (inactive); in test [5] it was 95.9% (inactive); in test [6] (setting [9]), 98.2%; in test [6] (setting [10]) it was 95.9%. In addition, in test [2], the Her2 level is 99.5% (inactive). Also, in test [6] (H69AR cells + 2 uM doxorubicin), the differential viability (reversal) is -2.37% (inactive). In addition, the inhibition in test [7] is 0.26% (inactive); in test [8], 24.7% (inactive).

Regarding `O=C(Nc1cccnc1N1CCOCC1)c1ccco1`, the viability in test [1] is 110%; in test [3], 110% (inactive); in test [4] it was 115% (inactive); in test [5], 92% (inactive); in test [6] (setting [9]) it was 84.2%; in test [6] (setting [10]), 92%. For the same compound, the Her2 level in test [2] was 86% (inactive). For the same compound, in test [6] (H69AR cells + 2 uM doxorubicin), the differential viability (reversal) is 7.89% (inactive). In addition, the inhibition in test [7] is -7.3% (inactive); in test [8] it was -4.67% (inactive).

Turning to `Cn1c(=O)c2c3c(sc2n2c(SCc4ccccc4)nnc12)CCCC3`, the viability in test [1] was 77%; in test [3], 77% (inactive); in test [4] it was 88.8% (inactive); in test [5], 87.5% (inactive); in test [6] (setting [9]), 78.4%; in test [6] (setting [10]), 87.5%. For the same compound, the Her2 level in test [2] is 91.5% (inactive). Also, in test [6] (H69AR cells + 2 uM doxorubicin), the differential viability (reversal) was 9.04% (inactive). The inhibition is -2.93% (inactive) in test [7] and -1.75% (inactive) in test [8].

As to `COc1ccc(N2CCN(C(=O)C(OC(C)=O)c3ccccc3)CC2)cc1` (stereo not given), the viability in test [1] was 96.5%; in test [3], 96.5% (inactive); in test [4], 89.4% (inactive); in test [5], 97% (inactive); in test [6] (setting [9]), 94.9%; in test [6] (setting [10]), 97%. Further, the Her2 level in test [2] is 99% (inactive). In test [6] (H69AR cells + 2 uM doxorubicin), the differential viability (reversal) is 2.1% (inactive). In addition, the inhibition in test [7] was -0.53% (inactive); in test [8], -2.38% (inactive).

With `COC(=O)C1=CN(C(C)C)C=C(C(=O)OC)C1c1cc2c(cc1Br)OCO2`, the viability in test [1] was 92.5%; in test [3], 92.5% (inactive); in test [4], 74% (inactive); in test [5], 85.4% (inactive); in test [6] (setting [9]), 75.9%; in test [6] (setting [10]), 85.4%. Further, the Her2 level in test [2] was 87.5% (inactive). The differential viability (reversal) in test [6] (H69AR cells + 2 uM doxorubicin) is 9.5% (inactive). The figures for the inhibition in test [7] and in test [8] were -1.47% (inactive) and -4.29% (inactive), respectively.

In the case of `Cc1c(C(=O)OC2CCCCC2)[nH]c2c1C(=O)CC(C)(C)C2`, the viability in test [1] was 82.5%; in test [3], 82.5% (inactive); in test [4], 48.8% (inactive); in test [5], 78.8% (inactive); in test [6] (setting [9]), 82.5%; in test [6] (setting [10]), 78.8%. Besides, the Her2 level in test [2] is 116% (inactive). For the same compound, in test [6] (H69AR cells + 2 uM doxorubicin), the differential viability (reversal) is -3.71% (inactive). For the same compound, the inhibition in test [7] is -3.55% (inactive); in test [8] it was -17.5% (inactive).
